The test system of assay [1] is Mus musculus. The experiment in a line: Compound at an oral dose of 30 mg/Kg was tested for the inhibition of LPS-stimulated TNF-alpha release in mouse. Format: functional. The gist of the method:
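Mice dosed orally at time zero, then immediately given ip D-galactosamine 20 mg plus LPS 10 μg. One hour later, animals anesthetized and bled by cardiac puncture. Plasma TNF-α quantified by mouse-specific ELISA.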

Assay [2] concerns the target Disintegrin and metalloproteinase domain-containing protein 17 (Homo sapiens, UniProt P78536).
In assay [3] the target is Matrix metalloproteinase-9 (Homo sapiens, UniProt P14780). Briefly: In vitro inhibition of human MMP-9.
Matrix metalloproteinase-9, sequence (P14780 whole entry): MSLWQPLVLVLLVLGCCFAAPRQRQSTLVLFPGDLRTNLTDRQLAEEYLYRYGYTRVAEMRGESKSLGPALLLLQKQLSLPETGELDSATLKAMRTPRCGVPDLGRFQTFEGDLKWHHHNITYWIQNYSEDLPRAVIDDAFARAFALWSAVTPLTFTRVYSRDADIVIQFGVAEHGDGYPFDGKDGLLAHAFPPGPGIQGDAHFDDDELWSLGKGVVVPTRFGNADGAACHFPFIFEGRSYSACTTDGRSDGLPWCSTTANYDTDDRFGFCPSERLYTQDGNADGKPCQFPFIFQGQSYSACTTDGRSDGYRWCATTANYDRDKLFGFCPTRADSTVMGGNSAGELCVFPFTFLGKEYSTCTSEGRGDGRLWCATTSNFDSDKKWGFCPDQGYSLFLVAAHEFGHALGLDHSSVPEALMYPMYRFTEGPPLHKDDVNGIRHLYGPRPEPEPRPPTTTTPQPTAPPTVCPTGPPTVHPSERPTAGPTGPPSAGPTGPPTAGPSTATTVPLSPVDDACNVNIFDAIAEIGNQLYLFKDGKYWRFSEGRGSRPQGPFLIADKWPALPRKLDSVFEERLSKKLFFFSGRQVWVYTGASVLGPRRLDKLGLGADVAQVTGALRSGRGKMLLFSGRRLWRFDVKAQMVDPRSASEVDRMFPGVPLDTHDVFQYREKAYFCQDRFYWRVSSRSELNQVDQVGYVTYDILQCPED
Assay [4] has as its target T1, Interstitial collagenase (Homo sapiens, UniProt P03956).
T1 sequence (P03956 whole entry): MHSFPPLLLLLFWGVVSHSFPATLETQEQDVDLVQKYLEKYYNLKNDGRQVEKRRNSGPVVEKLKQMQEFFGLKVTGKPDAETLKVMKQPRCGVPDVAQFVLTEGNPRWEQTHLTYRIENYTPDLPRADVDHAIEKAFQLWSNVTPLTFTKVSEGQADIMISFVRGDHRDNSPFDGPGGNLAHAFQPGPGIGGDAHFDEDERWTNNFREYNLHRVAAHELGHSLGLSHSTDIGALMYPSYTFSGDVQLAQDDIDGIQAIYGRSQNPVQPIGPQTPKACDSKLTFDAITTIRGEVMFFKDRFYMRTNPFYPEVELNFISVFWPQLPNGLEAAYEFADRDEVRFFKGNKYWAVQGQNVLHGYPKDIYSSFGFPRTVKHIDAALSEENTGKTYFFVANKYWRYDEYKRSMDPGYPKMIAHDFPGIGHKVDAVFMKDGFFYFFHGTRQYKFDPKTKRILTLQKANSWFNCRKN
Briefly: In vitro inhibition of human MMP-1.

In assay [5] the target is Stromelysin-1 (Homo sapiens, UniProt P08254). The experiment in a line: Inhibition of human MMP-3.
Stromelysin-1, sequence (P08254 whole entry): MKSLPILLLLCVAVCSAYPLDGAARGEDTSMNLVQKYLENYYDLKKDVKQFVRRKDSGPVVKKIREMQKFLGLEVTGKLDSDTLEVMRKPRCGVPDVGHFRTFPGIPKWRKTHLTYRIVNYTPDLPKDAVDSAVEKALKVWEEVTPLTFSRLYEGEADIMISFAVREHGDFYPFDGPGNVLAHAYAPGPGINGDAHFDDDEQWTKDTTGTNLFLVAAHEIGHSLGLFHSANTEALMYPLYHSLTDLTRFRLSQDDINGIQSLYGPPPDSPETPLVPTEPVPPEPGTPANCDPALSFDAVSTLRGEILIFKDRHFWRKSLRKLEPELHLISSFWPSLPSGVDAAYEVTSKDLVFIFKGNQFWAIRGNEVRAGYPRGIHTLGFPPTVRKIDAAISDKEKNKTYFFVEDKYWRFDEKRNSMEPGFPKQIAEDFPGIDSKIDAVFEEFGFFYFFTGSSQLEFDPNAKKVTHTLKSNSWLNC

As a reminder, the inhibition in vivo is the drop in the measured response relative to a control, in per cent. A low value points to a weak effect. For orientation: IC50 means the concentration needed to halve the response being measured. A low value points to inhibition by little substance. One may read the Ki as the equilibrium dissociation constant of an inhibitor or competing ligand from its target. Higher therefore signals weaker binding.

Disintegrin and metalloproteinase domain-containing protein 17, sequence (P78536 whole entry, the tested form may be a part): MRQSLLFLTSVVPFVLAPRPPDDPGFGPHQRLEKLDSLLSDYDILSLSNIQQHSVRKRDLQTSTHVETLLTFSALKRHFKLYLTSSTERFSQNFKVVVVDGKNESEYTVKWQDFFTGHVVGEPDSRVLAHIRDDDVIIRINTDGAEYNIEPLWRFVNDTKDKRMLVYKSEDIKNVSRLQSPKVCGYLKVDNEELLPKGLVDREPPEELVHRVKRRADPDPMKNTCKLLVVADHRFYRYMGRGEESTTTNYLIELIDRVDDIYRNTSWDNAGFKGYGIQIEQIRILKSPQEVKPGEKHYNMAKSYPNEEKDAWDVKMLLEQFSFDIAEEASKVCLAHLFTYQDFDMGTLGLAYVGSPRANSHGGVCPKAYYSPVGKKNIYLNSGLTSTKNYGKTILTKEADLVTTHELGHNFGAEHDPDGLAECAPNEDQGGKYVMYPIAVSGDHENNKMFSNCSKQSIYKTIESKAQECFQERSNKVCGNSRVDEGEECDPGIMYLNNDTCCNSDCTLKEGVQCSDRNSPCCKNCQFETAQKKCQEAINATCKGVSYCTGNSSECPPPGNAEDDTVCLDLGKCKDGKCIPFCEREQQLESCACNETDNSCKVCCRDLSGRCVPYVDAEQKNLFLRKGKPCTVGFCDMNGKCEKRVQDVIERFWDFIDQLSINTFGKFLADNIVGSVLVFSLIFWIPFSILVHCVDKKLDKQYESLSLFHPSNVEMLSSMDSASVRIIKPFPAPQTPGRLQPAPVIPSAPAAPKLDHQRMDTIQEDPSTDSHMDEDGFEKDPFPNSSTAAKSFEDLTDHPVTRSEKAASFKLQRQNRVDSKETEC

With `CCCCCC[C@H]1C(=O)N[C@H](C(=O)N[C@H](CCCCN)C(N)=O)Cc2ccc(cc2)OCCC[C@@H]1C(=O)NO`, the inhibition in vivo at 30 mg/kg in assay [1] was found to be 36%. In addition, the IC50 in assay [2] is 0.76 µM.

Consider `CNC(=O)[C@@H]1CCCCN(C)C(=O)OCCC[C@H](C(=O)NO)[C@@H](CC(C)C)C(=O)N1`, for which the Ki in assay [3] and in assay [4] was under 0.001 µM throughout. In assay [2], this compound gave an IC50 of 2.3 µM.

The compound `CC(C)C[C@H]1C(=O)N[C@H](C(=O)NCC(=O)NC(C)(C)C)Cc2ccc(cc2)OCCC[C@@H]1C(=O)NO` registered an inhibition in vivo at 30 mg/kg in assay [1] of 21%. The compound also showed an IC50 in assay [2] of 0.2 µM.

As for `CNC(=O)[C@@H]1CCCCNC(=O)OCCC[C@H](C(=O)NO)[C@@H](CC(C)C)C(=O)N1`, the Ki in assay [3] was 0.0011 µM; in assay [4] it was under 0.001 µM. This compound also yielded an IC50 in assay [2] of 1 µM.

Consider `CNC(=O)[C@@H]1CCCCN(C)C(=O)CO[C@H](C(=O)NO)[C@@H](CC(C)C)C(=O)N1`, for which the Ki is 0.003 µM in assay [5], 0.0039 µM in assay [3] and under 0.001 µM in assay [4]. Also, the midpoint of inhibition in assay [2], the IC50, lay at 3.8 µM.

Regarding `CNC(=O)[C@@H]1CCc2ccc(cc2)OCCC[C@H](C(=O)NO)[C@@H](CC(C)C)C(=O)N1`, the results for the Ki in assay [5], in assay [3] and in assay [4] were 0.048 µM, 0.0021 µM and 0.0053 µM, respectively. For the same compound, the IC50 in assay [2] turned out to be 1 µM.

In the case of `CNC(=O)[C@@H](Cc1ccc(OC)cc1)NC(=O)[C@H](CC(C)C)[C@H](C)C(=O)NO`, the Ki in assay [3] and in assay [4] was under 0.001 µM in each case. Also, in assay [2], the IC50 was 1.8 µM.

For `CCCCCC[C@H]1C(=O)N[C@H](C(=O)NCCCn2ccnc2)Cc2ccc(cc2)OCCC[C@@H]1C(=O)NO`, in assay [1], the inhibition in vivo at 30 mg/kg stood at 30%. The compound further gave an IC50 in assay [2] of 0.82 µM.

As for `CNC(=O)[C@@H]1CCCCNC(=O)CC[C@H](C(=O)NO)[C@@H](CC(C)C)C(=O)N1`, the Ki in assay [3] is 0.0036 µM; in assay [4], 0.0014 µM. Besides, the IC50 in assay [2] was 1.6 µM.

In assay [1], `CC(C)C[C@H]1C(=O)N[C@H](C(=O)NCC(=O)N(C)C)Cc2ccc(cc2)OCCC[C@@H]1C(=O)NO` displayed an inhibition in vivo at 30 mg/kg of 45%. This compound also registered an IC50 in assay [2] of 0.4 µM.

Turning to `CNC(=O)[C@@H]1CSc2ccccc2NC(=O)CO[C@H](C(=O)NO)[C@@H](CC(C)C)C(=O)N1`, the Ki in assay [5] is 0.0223 µM; in assay [4] it was under 0.001 µM. Also, the midpoint of inhibition in assay [2], the IC50, lay at 8 µM.

Regarding `CNC(=O)[C@@H]1Cc2cn(c3ccccc23)CCCCO[C@H](C(=O)NO)[C@@H](CC(C)C)C(=O)N1`, the Ki was 0.00288 µM in assay [5] and under 0.001 µM in assay [4]. The IC50 in assay [2] was determined as 3.7 µM.

Consider `CCCCCC[C@H]1C(=O)N[C@H](C(=O)NCCc2ccc(S(N)(=O)=O)cc2)Cc2ccc(cc2)OCCC[C@@H]1C(=O)NO`, for which the inhibition in vivo at 30 mg/kg in assay [1] came out at 26%. Also, the IC50 in assay [2] came to 0.48 µM.

For the compound `CCOC(=O)N1CCN(C(=O)CNC(=O)[C@@H]2CCCCN(C)C(=O)OCCC[C@H](C(=O)NO)[C@@H](CC(C)C)C(=O)N2)CC1`, it took 0.6 µM to reach half-maximal inhibition in assay [2] (IC50). In other words, the sub-micromolar range.

Take `CC(C)C[C@H]1C(=O)N[C@H](C(=O)Nc2ccncc2)CCCCN(C)C(=O)OCCC[C@@H]1C(=O)NO`: in assay [2], half-maximal inhibition (IC50) was put at 0.5 µM.

For `CC(C)C[C@H]1C(=O)N[C@H](C(=O)NCC(=O)N2CCOCC2)CCCCN(C)C(=O)OCCC[C@@H]1C(=O)NO`, in assay [2], the IC50 worked out at 0.2 µM.

Regarding `CC(C)C[C@H]1C(=O)N[C@H](C(=O)NCC(=O)N2CCC(N3CCCCC3)CC2)CCCCNC(=O)OCCC[C@@H]1C(=O)NO`, in assay [2], the half-maximal inhibitory concentration (IC50) came to 0.18 µM.

The compound `CC(C)C[C@H]1C(=O)N[C@H](C(=O)NCCc2c[nH]c3ccc(F)cc23)CCCCNC(=O)OCCC[C@@H]1C(=O)NO` came in with an IC50 in assay [2] of 0.13 µM.

With `CC(C)C[C@H]1C(=O)N[C@H](C(=O)NC[C@@H]2CCCO2)CCCCNC(=O)OCCC[C@@H]1C(=O)NO`, the IC50 in assay [2] turned out to be 0.26 µM.

As to `CNC(=O)[C@@H](Cc1ccc(OC)cc1)NC(=O)[C@@H]1Cc2ccc(cc2)OCCC[C@H](C(=O)NO)[C@@H](CC(C)C)C(=O)N1`, in assay [2], the 50% inhibitory concentration (IC50) was 0.85 µM.

In turn, `CCOC(=O)N1CCC(NC(=O)[C@@H]2CCCCNC(=O)OCCC[C@H](C(=O)NO)[C@@H](CC(C)C)C(=O)N2)CC1` returned an IC50 in assay [2] of 0.13 µM.

Compound `CC(C)C[C@H]1C(=O)N[C@H](C(=O)NCC(=O)N2CCC(C(=O)O)CC2)CCCCNC(=O)OCCC[C@@H]1C(=O)NO` had an IC50 in assay [2] of 0.22 µM.

Take `CCOC(=O)N1CCN(C(=O)CNC(=O)[C@@H]2CCCCNC(=O)OCCC[C@H](C(=O)NO)[C@@H](CC(C)C)C(=O)N2)CC1`: the IC50 in assay [2] is 0.13 µM. Against the preceding compound, the IC50 is about 1.7-fold lower.

Compound `CC(C)C[C@H]1C(=O)N[C@H](C(=O)NCC(=O)N2CCN(c3ccccc3)CC2)CCCCNC(=O)OCCC[C@@H]1C(=O)NO` displayed an IC50 in assay [2] of 0.07 µM.

As for `CNC(=O)[C@H](NC(=O)[C@@H]1CCCCNC(=O)OCCC[C@H](C(=O)NO)[C@@H](CC(C)C)C(=O)N1)C(C)(C)C`, the IC50 in assay [2] turned out to be 1.2 µM.

In assay [1], `CCCCCC[C@H]1C(=O)N[C@H](C(=O)N[C@H](COC(C)(C)C)C(=O)NC)Cc2ccc(cc2)OCCC[C@@H]1C(=O)NO` came in with an inhibition in vivo at 30 mg/kg of 18%. For the same compound, 0.3 µM corresponded to half-maximal inhibition in assay [2] (IC50).

`CCCCCC[C@H]1C(=O)N[C@H](C(=O)OC)Cc2ccc(cc2)OCCC[C@@H]1C(=O)NO` registered an IC50 in assay [2] of over 50 µM.

In assay [2], `CNC(=O)[C@@H](COC(C)(C)C)NC(=O)[C@@H]1Cc2ccc(cc2)OCCC[C@H](C(=O)NO)[C@@H](CC(C)C)C(=O)N1` displayed an IC50 of 0.95 µM.

`CC(C)C[C@H]1C(=O)N[C@H](C(=O)NCCc2ccccc2O)CCCCNC(=O)OCCC[C@@H]1C(=O)NO`: inhibition in assay [2] was half-maximal at 0.085 µM (IC50).

In assay [2], `CNC(=O)[C@@H](CCCCN)NC(=O)[C@@H]1CCCCNC(=O)OCCC[C@H](C(=O)NO)[C@@H](CC(C)C)C(=O)N1` came in with an IC50 of 0.69 µM.

Consider `CC(C)C[C@H]1C(=O)N[C@H](C(=O)NCC(=O)NC2CCC2)Cc2ccc(cc2)OCCC[C@@H]1C(=O)NO`, for which at 30 mg/kg the inhibition in vivo in assay [1] was 31%. Also, in assay [2], the IC50 was 0.2 µM.

Consider `CC(C)C[C@H]1C(=O)N[C@H](C(=O)N[C@H]2c3ccccc3C[C@H]2O)CCCCNC(=O)OCCC[C@@H]1C(=O)NO`, for which 0.4 µM corresponded to half-maximal inhibition in assay [2] (IC50).

The compound `CNC(=O)[C@@H]1CCCCNCCC[C@H](C(=O)NO)[C@@H](CC(C)C)C(=O)N1` registered an IC50 in assay [2] of 2.7 µM.

For `CC(C)C[C@H]1C(=O)N[C@H](C(=O)NCC(=O)N2CCN(C)CC2)CCCCNC(=O)OCCC[C@@H]1C(=O)NO`, in assay [2], the IC50 is 0.16 µM.

As to `COc1ccc2[nH]cc(CCNC(=O)[C@@H]3CCCCNC(=O)OCCC[C@H](C(=O)NO)[C@@H](CC(C)C)C(=O)N3)c2c1`, in assay [2], the IC50 turned out to be 0.49 µM.

For the compound `CC(C)C[C@H]1C(=O)N[C@H](C(=O)NCCc2ccccn2)CCCCNC(=O)OCCC[C@@H]1C(=O)NO`, the IC50 in assay [2] was 0.39 µM.

As for `CNC(=O)[C@@H]1CCCc2ccc(cc2)OCCC[C@H](C(=O)NO)[C@@H](CC(C)C)C(=O)N1`, the Ki in assay [5] worked out at 0.0162 µM; in assay [3], 0.0033 µM; in assay [4] it was 0.0018 µM. Also, in assay [2], the IC50 is 2.4 µM.

In assay [2], `CC(C)C[C@H]1C(=O)N[C@H](C(=O)NC[C@H]2CCCO2)CCCCNC(=O)OCCC[C@@H]1C(=O)NO` gave an IC50 of 0.98 µM.

In turn, `Cc1csc(NC(=O)CNC(=O)[C@@H]2CCCCN(C)C(=O)OCCC[C@H](C(=O)NO)[C@@H](CC(C)C)C(=O)N2)n1` returned an IC50 in assay [2] of 0.3 µM.

In assay [2], `CC(C)C[C@H]1C(=O)N[C@H](C(=O)NCC(=O)NCC(F)(F)F)Cc2ccc(cc2)OCCC[C@@H]1C(=O)NO` displayed an IC50 of 0.24 µM.

Regarding `Cc1ccc2[nH]cc(CCNC(=O)[C@@H]3CCCCNC(=O)OCCC[C@H](C(=O)NO)[C@@H](CC(C)C)C(=O)N3)c2c1`, in assay [2], the IC50 came out at 1.17 µM.

`CC(C)C[C@H]1C(=O)N[C@H](C(=O)NCc2ccncc2)CCCCNC(=O)OCCC[C@@H]1C(=O)NO` displayed an IC50 in assay [2] of 0.49 µM.

Consider `CNC(=O)[C@@H](CCCCNC(=O)OC(C)(C)C)NC(=O)[C@@H]1CCCCNC(=O)OCCC[C@H](C(=O)NO)[C@@H](CC(C)C)C(=O)N1`, for which, in assay [2], the IC50 was found to be 0.21 µM. Against the preceding compound, the IC50 is about 2.3-fold lower.

Turning to `Cc1csc(NC(=O)[C@@H]2CCCCN(C)C(=O)OCCC[C@H](C(=O)NO)[C@@H](CC(C)C)C(=O)N2)n1`, the IC50 in assay [2] turned out to be 0.3 µM.

For the origin of these results see ChEMBL document CHEMBL1134554, “Design, synthesis, and structure-activity relationships of macrocyclic hydroxamic acids that inhibit tumor necrosis factor alpha release in vitro and in vivo” (J Med Chem, 2001).
